# An excerpt weighted towards active compounds, which were near 1.3% of everything screened.
# Hep lipid drop – hepatic lipid droplet formation modulation; AML12 mouse hepatocytes, oleate lipid droplets, BODIPY imaging; inhibition, % at 6.5 µM; 0.4% of 240,000 active; AID 1656;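 active means lipid droplet intensity inhibited by at least 50%, with more than 500 cells counted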
#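 Assay system: AML12 mouse liver cells | Compound dosing: One dose, 6.5 µM compound | Read-out basis: Droplet intensity reduction, % inhibition | Measured by: Fluorescence imaging, 20x objective, two fields per well | Schedule: Overnight treatment with compound plus oleate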
# procasp7 counter – counter-screen: procaspase-7 (human) activation; activation, % at 8.5 µM; P55210; recombinant procaspase-7, Ac-DEVD-pNA absorbance 405 nm; D23A/D198A/D206A triple mutant, cannot self-cleave; scale: DMSO 0, 5 µM enzyme 100; 0.093% of 330,000 active;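 active means percent activation above the screen-wide mean plus 3 SD, cut at about 25% in these data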
#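 System: Uncleavable procaspase-7 mutant enzyme; Amount: 2 µM procaspase-7 mutant as dispensed; Schedule: 1 h compound preincubation, 2 h substrate cleavage, 25 °C; Measured by: 405 nm absorbance of p-nitroaniline; Evaluation: percent activation from buffer-corrected 0–120 min absorbance change; Control set: low DMSO alone, high DMSO plus 5 µM PC-7.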
# VLA-4 inh – inhibition in a human VLA-4 binding assay; VLA-4 expressing cells, ligand binding flow cytometry; inhibition, % (about 7 µM as worked out from the volumes in the protocol); P13612; 0.2% of 330,000 active; in the data active means inhibition above about 50%
# procasp3 activ – activates human procaspase-3; P42574; recombinant procaspase-3 D3A, Ac-DEVD-pNA absorbance 405 nm; activation, % at 8.5 µM; 0.11% of 330,000 active; AID 463141;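 active means activation above the mean of all tested compounds plus 3 SD, cut at about 21% in these data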
# Target sequence (P42574 whole entry D9A/D28A/D175A): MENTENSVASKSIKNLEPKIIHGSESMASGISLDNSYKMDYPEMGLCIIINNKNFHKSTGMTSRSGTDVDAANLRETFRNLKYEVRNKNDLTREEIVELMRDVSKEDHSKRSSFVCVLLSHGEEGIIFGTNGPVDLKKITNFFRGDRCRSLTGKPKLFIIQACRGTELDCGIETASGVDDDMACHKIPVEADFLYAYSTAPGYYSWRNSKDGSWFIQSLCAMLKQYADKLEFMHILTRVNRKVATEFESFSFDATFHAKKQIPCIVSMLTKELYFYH
#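 Assay system: Procaspase-3 D3A mutant, all three cleavage aspartates alanine. Buffer or medium: Zinc-free HEPES saline buffer with Triton X-100. Times: 1 h compound preincubation, 2 h substrate hydrolysis at 25 °C. Measured by: 405 nm absorbance of p-nitroaniline, reads at 0 and 120 min. Read-out basis: percent activation relative to control range. Replicates: singlicate.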
# JMJD2C inh – human JMJD2C demethylase inhibition; GST-JMJD2C(1-420) H3K9me3 demethylation, DELFIA europium; AID 2099; 0.069% of 330,000 active; inhibition, % at 2.35 µM; Q9H3R0;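 active means more than half of a compound's replicate wells show inhibition beyond 50%, single wells judged on their own value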;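 further: signal counts dimethyl H3K9 product captured on neutravidin plate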
# GRK2 inh – blocks RNA aptamer binding to human GRK2. bead flow cytometry, FAM-aptamer displacement from GRK2. P25098. inhibition of aptamer binding, % at 10 µM. AID 488847. 0.59% of 330,000 active;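 active means inhibition of aptamer binding above 40%, roughly 3 SD of noise, on plates passing a quality check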;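 further: median bead fluorescence of bound FAM aptamer so fluorescent compounds give negative values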
# GRK2 CP1 – confirmation of human GRK2 inhibitors displacing RNA aptamer | shares compounds with GRK2 inh | bead-bound GRK2, FAM-aptamer displacement, flow cytometry | aptamer displacement, % at 10 µM | 4% of 2,000 active | AID 504451;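 active means aptamer displacement above 40%, near three times the noise of non-fluorescent compounds, on plates passing quality checks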;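 further: negative values mostly reflect intrinsic compound fluorescence rather than true enhancement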
# Aptamer quench SP – quenches fluorescent RNA aptamer, GRK2 hit artifact; Carboxyfluorescein RNA aptamer on beads, flow cytometry quenching; stronger effect = lower value; AID 504580; 2,000 tested, under 10 active; fluorescence response (% of DMSO), % at 10 µM; shares compounds with GRK2 inh;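 active means compounds that quench the bead-bound fluorescent RNA probe, cutting fluorescence to under half of the solvent control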;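 further: counterscreen run without GRK2 so only probe quenching by compound is measured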
# Hits are given with their value; . = inactive; / = no result shown.
SMILES,Hep lipid drop,procasp7 counter,VLA-4 inh,procasp3 activ,JMJD2C inh,GRK2 inh,GRK2 CP1,Aptamer quench SP
O=C(NC1CCCCC1)N1C[C@H]2C[C@@H](C1)c1cccc(=O)n1C2,.,.,.,.,.,.,/,/
Cc1cc(=O)oc2c(C)c(OCC(=O)N3CCN(Cc4ccccc4)CC3)ccc12,.,.,.,.,.,.,.,.
C[N+](C)(C)CCOC(=O)CBr,/,.,.,.,/,.,.,.
CC(=O)OCC[N+](C)(C)C,.,.,.,.,.,.,/,/
CN1CCN(C(=O)COc2ccc(S(=O)(=O)N(C)Cc3ccccc3)cc2)CC1,.,.,.,.,.,54,.,.

# Screens deposited in PubChem BioAssay by several laboratories.
